Source: ChEMBL document CHEMBL1153536, “5-lipoxygenase-activating protein inhibitors: development of 3-[3-tert-butylsulfanyl-1-[4-(6-methoxy-pyridin-3-yl)-benzyl]-5-(pyridin-2-ylmethoxy)-1H-indol-2-yl]-2,2-dimethyl-propionic acid (AM103)” (J Med Chem, 2009)

What was measured:
[1] = target: T1, Arachidonate 5-lipoxygenase-activating protein (Homo sapiens, UniProt P20292); assay: Displacement of [3H]3-[5-(pyrid-2-ylmethoxy)-3-tert-butylthio-1-benzyl-indol-2-yl]-2,2-dimethylpropionic acid from FLAP in human polymorphonuclear cell membrane
T1 sequence (P20292 whole entry): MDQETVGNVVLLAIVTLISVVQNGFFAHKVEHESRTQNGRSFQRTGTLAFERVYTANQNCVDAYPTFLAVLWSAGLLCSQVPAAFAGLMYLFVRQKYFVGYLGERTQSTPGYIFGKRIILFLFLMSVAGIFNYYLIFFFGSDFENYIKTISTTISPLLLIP

Cytochrome P450 3A4 [2] = target: T2, Cytochrome P450 3A4 (Homo sapiens, UniProt P08684); assay: Inhibition of CYP3A4 assessed as inhibition rate
T2 sequence (P08684 whole entry): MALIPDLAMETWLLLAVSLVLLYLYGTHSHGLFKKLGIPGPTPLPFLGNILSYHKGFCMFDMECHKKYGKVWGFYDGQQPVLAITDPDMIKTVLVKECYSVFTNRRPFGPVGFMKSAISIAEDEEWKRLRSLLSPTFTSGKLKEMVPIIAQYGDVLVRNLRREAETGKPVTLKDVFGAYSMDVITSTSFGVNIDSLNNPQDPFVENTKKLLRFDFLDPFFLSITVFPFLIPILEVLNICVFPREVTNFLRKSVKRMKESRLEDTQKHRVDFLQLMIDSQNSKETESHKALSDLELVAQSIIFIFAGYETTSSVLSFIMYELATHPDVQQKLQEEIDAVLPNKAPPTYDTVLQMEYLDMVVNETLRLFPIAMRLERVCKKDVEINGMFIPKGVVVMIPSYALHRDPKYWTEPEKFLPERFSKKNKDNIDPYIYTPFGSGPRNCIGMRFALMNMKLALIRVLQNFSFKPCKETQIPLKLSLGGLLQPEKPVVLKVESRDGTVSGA

[3] = Inhibition of calcium ionophore A-23187-stimulated LTB4 production in human leukocytes by ELISA; assay type: functional, cell-based; details: Leukocyte
How it was run: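 Dextran-sedimented, hypotonically lysed human leukocytes at 1.25 × 10^5 cells/mL, preincubated 5 min at 37 °C with compound in DMSO. Stimulated 5 min at 37 °C with A23187 (5 μL of 0.5 mM into 250 μL). Supernatant LTB4 measured by ELISA at 1:4 dilution; IC50 by nonlinear regression of % inhibition vs log concentration.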

Cytochrome P450 2D6 = Cytochrome P450 2D6 (Homo sapiens, UniProt P10635); assay: Inhibition of CYP2D6; assay type: ADME
Chain of Cytochrome P450 2D6 (P10635 whole entry): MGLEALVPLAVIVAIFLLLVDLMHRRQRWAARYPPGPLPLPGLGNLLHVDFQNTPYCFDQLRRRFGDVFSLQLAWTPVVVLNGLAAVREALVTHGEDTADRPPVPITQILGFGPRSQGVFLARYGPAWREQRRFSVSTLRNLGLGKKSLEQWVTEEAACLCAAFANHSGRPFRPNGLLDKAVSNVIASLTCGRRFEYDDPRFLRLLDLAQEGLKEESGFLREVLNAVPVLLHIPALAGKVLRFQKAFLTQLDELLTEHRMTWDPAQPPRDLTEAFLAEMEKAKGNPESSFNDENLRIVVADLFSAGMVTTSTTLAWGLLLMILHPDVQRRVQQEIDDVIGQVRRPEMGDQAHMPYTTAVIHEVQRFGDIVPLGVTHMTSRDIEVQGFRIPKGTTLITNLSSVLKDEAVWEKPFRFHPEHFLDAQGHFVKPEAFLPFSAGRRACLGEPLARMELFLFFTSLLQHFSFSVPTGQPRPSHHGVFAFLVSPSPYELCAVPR

Cytochrome P450 2C9 = Cytochrome P450 2C9 (Homo sapiens, UniProt P11712); assay: Inhibition of CYP2C9; assay type: ADME
Chain of Cytochrome P450 2C9 (P11712 whole entry): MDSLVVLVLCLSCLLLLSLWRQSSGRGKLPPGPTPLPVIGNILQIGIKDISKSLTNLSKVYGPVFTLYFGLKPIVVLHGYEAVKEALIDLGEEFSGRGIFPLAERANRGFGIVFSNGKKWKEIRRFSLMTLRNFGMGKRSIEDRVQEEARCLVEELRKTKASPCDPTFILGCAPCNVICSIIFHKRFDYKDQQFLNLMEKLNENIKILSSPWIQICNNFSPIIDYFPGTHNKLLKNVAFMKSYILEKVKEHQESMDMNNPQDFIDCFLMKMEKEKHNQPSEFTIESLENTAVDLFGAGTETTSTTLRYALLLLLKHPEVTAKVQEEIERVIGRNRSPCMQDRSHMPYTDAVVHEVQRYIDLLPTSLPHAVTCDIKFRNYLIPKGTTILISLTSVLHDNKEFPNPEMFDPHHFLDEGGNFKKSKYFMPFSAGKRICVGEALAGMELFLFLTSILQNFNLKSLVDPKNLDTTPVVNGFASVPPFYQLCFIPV

Blood = assay: Inhibition of calcium ionophore A-23187-stimulated LTB4 production in human whole blood by ELISA; assay type: functional, tissue-based
How it was run: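 Heparinized human whole blood preincubated 15 min at 37 °C with compound in DMSO. Stimulated 30 min at 37 °C with A23187 (2 μL of 1.5 mM into 150 μL). Plasma LTB4 measured by ELISA at 1:100 dilution; IC50 by nonlinear regression. A single value is one assay averaging two donors.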

CYP3A4 = CYP3A4 (Homo sapiens, UniProt P08684); assay: Inhibition of CYP3A4 at 10 uM; assay type: ADME
Chain of CYP3A4 (P08684 whole entry): as the sequence (P08684 whole entry) above

Cytochrome P450 3A4 [4] = target: T2, Cytochrome P450 3A4; assay: Inhibition of CYP3A4; assay type: ADME
[5] = Bioavailability in Sprague-Dawley rat at 2 mg/kg, iv and 10 mg/kg, po; assay type: ADME, organism-based; details: Sprague-Dawley, in vivo
How it was run: (§1)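 Male rats fasted overnight, 2 or 3 per route. Dosing was 2 mg/kg i.v. as a jugular bolus in PEG400/ethanol/water (40/10/50) and 10 mg/kg p.o. by gavage in 0.5% methylcellulose. Jugular cannula blood was sampled up to 24 h (8-9 samples). Plasma was acetonitrile-precipitated with buspirone internal standard and quantified by LC-MS/MS, positive ESI MRM, calibration […], LLOQ 1-5 ng/mL.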

[6] = AUC in Sprague-Dawley rat at 10 mg/kg, po; assay type: ADME, organism-based; parameters: dose 10 mg/kg, route oral; details: plasma; how it was run: as §1
[7] = Volume of distribution at steady state in Sprague-Dawley rat at 2 mg/kg, iv and 10 mg/kg, po; assay type: ADME, organism-based; details: in vivo, read-out: Vdss; how it was run: as §1
[8] = Cmax in Sprague-Dawley rat after 10 mg/kg oral dose; assay type: ADME, organism-based; parameters: dose 10 mg/kg, route oral; details: in vivo; how it was run: as §1
[9] = Half life in Sprague-Dawley rat at 2 mg/kg, iv; assay type: ADME, organism-based; parameters: dose 2 mg/kg, route intravenous; details: in vivo; how it was run: as §1
[10] = Clearance in Sprague-Dawley rat at 2 mg/kg, iv and 10 mg/kg, po; assay type: ADME, organism-based; details: in vivo; how it was run: as §1
P2Y purinoceptor 12 = P2Y purinoceptor 12 (Homo sapiens, UniProt Q9H244); assay: Agonist activity at human P2Y12 receptor; assay type: functional
Chain of P2Y purinoceptor 12 (Q9H244 whole entry): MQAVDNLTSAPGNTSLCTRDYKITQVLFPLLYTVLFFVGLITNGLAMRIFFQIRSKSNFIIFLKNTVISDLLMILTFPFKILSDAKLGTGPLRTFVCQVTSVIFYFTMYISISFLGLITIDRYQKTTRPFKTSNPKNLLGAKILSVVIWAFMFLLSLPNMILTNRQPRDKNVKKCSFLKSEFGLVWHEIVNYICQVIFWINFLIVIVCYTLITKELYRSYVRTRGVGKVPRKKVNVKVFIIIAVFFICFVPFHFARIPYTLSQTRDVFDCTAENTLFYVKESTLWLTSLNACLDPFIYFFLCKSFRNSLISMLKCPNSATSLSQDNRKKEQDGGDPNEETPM

Row | SMILES | IC50 [1] | TDI (Cytochrome P450 3A4 [2]) | IC50 [3] | IC50 (Cytochrome P450 2D6) | IC50 (Cytochrome P450 2C9) | IC50 (Blood) | further results
1 | CC(C)(C)Sc1c(CC(C)(C)C(=O)O)n(Cc2ccc(Cl)cc2)c2ccc(OCc3ccc4ccccc4n3)cc12 [QUIFLAPON] | – | 0.009 min⁻¹ | 0.5 nM | 11000 nM | 500 nM | 540 nM | –
2 | CC(C)(C)CCc1c(CC(C)(C)C(=O)O)n(Cc2ccc(-c3nccs3)cc2)c2ccc(OCc3ccccn3)cc12 | 229 nM | – | 5.3 nM | – | – | 4860 nM | –
3 | COc1ccc(-c2ccc(Cn3c(CC(C)(C)C(=O)O)c([S+]([O-])C(C)(C)C)c4cc(OCc5ccccn5)ccc43)cc2)cn1 (stereo unspecified) | 793 nM | – | 2000 nM | – | – | – | –
4 | COc1ccc(-c2ccc(Cn3c(CC(C)(C)C(=O)O)c(S(=O)(=O)C(C)(C)C)c4cc(OCc5ccccn5)ccc43)cc2)cn1 | 205 nM | – | 59 nM | – | – | 3420 nM | –
5 | CC(C)(C)Sc1c(CC(C)(C)C(=O)O)n(Cc2ccc(-c3nccs3)cc2)c2ccc(OCc3ccccn3)cc12 | 4.8 nM | 0.033 min⁻¹ | 1 nM | 4000 nM | 9100 nM | 273 nM | bioavailability [5]: 50%; AUC [6]: 9540 ng·h/mL; IC50 (Cytochrome P450 3A4 [4]): 1400 nM; Vd [7]: 0.71 L/kg; Cmax [8]: 4300 ng/mL; half-life [9]: 6.3 h; clearance [10]: 8.6 mL/min/kg
6 | CCCCC/C=C\C\C=C/C=C/C=C/[C@@H](SC[C@H](N)C(=O)O)[C@@H](O)CCCC(=O)O [LEUKOTRIEN E4] | – | – | – | – | – | – | EC50 (P2Y purinoceptor 12): 1.3 nM

Second part, led by results:

Row | IC50 [1] | TDI (Cytochrome P450 3A4 [2]) | IC50 [3] | IC50 (Cytochrome P450 2D6) | IC50 (Cytochrome P450 2C9) | IC50 (Blood) | SMILES | further results
7 | 7.3 nM | 0.006 min⁻¹ | – | – | – | – | Cc1csc(-c2ccc(Cn3c(CC(C)(C)C(=O)O)c(SC(C)(C)C)c4cc(OCc5ccccn5)ccc43)cc2)n1 | –
8 | 6.5 nM | – | 1.3 nM | > 10000 nM | 10000 nM | 577 nM | Cc1ccc(-c2ccc(Cn3c(CC(C)(C)C(=O)O)c(SC(C)(C)C)c4cc(OCc5ccccn5)ccc43)cc2)cn1 | inhibition at 10 µM (CYP3A4): 64%
9 | 1.7 nM | – | 0.8 nM | > 30000 nM | 1000 nM | 512 nM | CC(C)(C)Sc1c(CC(C)(C)C(=O)O)n(Cc2ccc(Cl)cc2)c2ccc(OCc3ccccn3)cc12 | IC50 (Cytochrome P450 3A4 [4]): 11500 nM
10 | 4.8 nM | 0.014 min⁻¹ | – | – | – | – | Cc1cnc(-c2ccc(Cn3c(CC(C)(C)C(=O)O)c(SC(C)(C)C)c4cc(OCc5ccccn5)ccc43)cc2)s1 | –
11 | 6.9 nM | – | 6.4 nM | > 10000 nM | > 10000 nM | 1210 nM | CC(C)(C)Sc1c(CC(C)(C)C(=O)O)n(Cc2ccc(-c3ncccn3)cc2)c2ccc(OCc3ccccn3)cc12 | IC50 (Cytochrome P450 3A4 [4]): > 10000 nM
12 | 2.1 nM | 0.017 min⁻¹ | – | – | – | – | CC(C)(C)Sc1c(CC(C)(C)C(=O)O)n(Cc2ccc(-c3ncc(F)s3)cc2)c2ccc(OCc3ccccn3)cc12 | –
